# Activity calls are given as the source filed them. No cut-off for these calls is given here.
# Assays:
# [1] = (§1) Displacement of [125I]Angiotensin-2 from angiotensin AT1 receptor in Sprague-Dawley rat VSMC after 60 mins by gamma counting
# Procedure, shortened: (§2)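 VSMCs from SD rat thoracic aorta, grown as explants in DMEM with 15% FBS; passages 3–7 used. Cells incubated with 0.1 nM [125I]Ang II and compound (1 × 10^-6 to 1 × 10^-12 M final) for 60 min at 37 °C. Nonspecific binding set with 1 µM Ang II. After PBS washes, cells lysed in 0.1 M NaOH and counted by gamma counter. IC50 obtained by regression of displacement curves; Ki = IC50/(1+[L]/Kd).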
# Rattus norvegicus [2] = species: Rattus norvegicus; assay: as §1; procedure, shortened: as §2
# Rattus norvegicus [3] = assay: Cardiotoxicity in SHR rat assessed as effect on heart rate at 10 mg/kg, po; assay type: toxicity, organism-based; design: dose 10 mg/kg, route oral; conditions: in vivo
# Procedure, shortened: (§3)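 Heart rate taken in SHR (250-300 g, 10 per group) given 5 or 10 mg/kg orally as a suspension in 0.5% sodium carboxymethyl cellulose, alongside a vehicle control. Monitored under sodium pentobarbital anesthesia (40 mg/kg ip) through a carotid arterial catheter and pressure transducer, continuously for over 10 h and again at 24 h.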
# Rattus norvegicus [4] = assay: Cardiotoxicity in SHR rat assessed as effect on heart rate at 5 mg/kg, po; assay type: toxicity, organism-based; design: dose 5 mg/kg, route oral; conditions: in vivo; procedure, shortened: as §3
# Rattus norvegicus [5] = assay: Antihypertensive activity in SHR rat assessed as mean arterial pressure at 5 to 10 mg/kg, po; assay type: functional, organism-based; conditions: Artery
# Procedure, shortened: (§4)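 SHR (250-300 g) or renal hypertensive rats (SD rats, 250-350 g, left renal artery fully ligated under sodium pentobarbital 40 mg/kg; SBP above 160 mmHg selected), 10 per group. Dosed orally at 5 or 10 mg/kg as a suspension in 0.5% sodium carboxymethyl cellulose; vehicle-only negative control. Rats under pentobarbital (40 mg/kg ip) with right carotid cannulated to a pressure transducer; MAP recorded continuously for over 10 h and again at 24 h.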
# Rattus norvegicus [6] = assay: Antihypertensive activity in Sprague-Dawley rat renal hypertensive model assessed as decrease in mean arterial pressure at 10 mg/kg, po; assay type: functional, organism-based; design: dose 10 mg/kg; conditions: Artery; procedure, shortened: as §4
# Rattus norvegicus [7] = assay: Antihypertensive activity in SHR rat assessed as decrease in mean arterial pressure at 5 to 10 mg/kg, po measured for 8 hrs after dosing; assay type: functional, organism-based; conditions: Artery; procedure, shortened: as §4
# Rattus norvegicus [8] = assay: Antihypertensive activity in SHR rat assessed as decrease in mean arterial pressure at 10 mg/kg, po after 3 hrs; assay type: functional, Artery; procedure, shortened: as §4
# Rattus norvegicus [9] = assay: Antihypertensive activity in SHR rat assessed as decrease in mean arterial pressure at 5 mg/kg, po after 3 hrs; assay type: functional, Artery; procedure, shortened: as §4
# Rattus norvegicus [10] = assay: Antihypertensive activity in SHR rat assessed as decrease in mean arterial pressure at 10 mg/kg, po; assay type: functional, Artery; procedure, shortened: as §4
# Rattus norvegicus [11] = assay: Antihypertensive activity in SHR rat assessed as decrease in mean arterial pressure at 5 mg/kg, po; assay type: functional, Artery; procedure, shortened: as §4
# Rattus norvegicus [12] = assay: Antihypertensive activity in SHR rat assessed as decrease in mean arterial pressure at 10 mg/kg, po measured for 9 hrs after dosing; assay type: functional, organism-based; design: dose 10 mg/kg; conditions: Artery; procedure, shortened: as §4
# LNCaP [13] = assay: Antitumor activity against human LNCAP cells xenografted in athymic nude mouse assessed as relative tumor volume at 10 mg/kg/day dosed on day 8 measured at 4 weeks post implantation by caliper measurement (reference value: 28.34 +/-2.05); assay type: functional
# LNCaP [14] = assay: Antitumor activity against human LNCAP cells xenografted in athymic nude mouse assessed as relative tumor volume at 5 mg/kg/day dosed on day 8 measured at 4 weeks post implantation by caliper measurement (reference value: 28.34 +/-2.05); assay type: functional
# LNCaP [15] = assay: Antiproliferative activity against human LNCAP cells assessed as reduction in Ang-2-induced increase in cell viability at 10 uM after 24 to 96 hrs by MTT assay; assay type: functional, cell-based
# Procedure, shortened: (§5)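 LNCaP cells (1 × 10^5 per well) grown overnight at 37 °C, 5% CO2, then exposed to compound at 10 µM, with or without Ang II (1 × 10^-7 M). Control got medium with 0.05% v/v DMSO. MTT (5 mg/mL stock) added after 24, 48, 72 or 96 h and incubated 4 h at 37 °C; formazan dissolved in DMSO and read at 570 nm.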
# Rattus norvegicus [16] = assay: Antihypertensive activity in SHR rat assessed as decrease in mean arterial pressure at 10 mg/kg, po measured for 7 hrs after dosing; assay type: functional, organism-based; design: dose 10 mg/kg; conditions: Artery; procedure, shortened: as §4
# LNCaP [17] = assay: Cytotoxicity against human LNCAP cells assessed as cell viability at 10 uM after 24 to 96 hrs by MTT assay; assay type: cell-based; procedure, shortened: as §5
# Rattus norvegicus [18] = assay: Antihypertensive activity in Sprague-Dawley rat renal hypertensive model assessed as decrease in mean arterial pressure at 5 mg/kg, po; assay type: functional, organism-based; design: dose 5 mg/kg; conditions: Artery; procedure, shortened: as §4
# Rattus norvegicus [19] = assay: Antihypertensive activity in SHR rat assessed as decrease in mean arterial pressure at 10 mg/kg, po after 24 hrs; assay type: functional, organism-based; design: dose 10 mg/kg; conditions: Artery; procedure, shortened: as §4
# Rattus norvegicus [20] = assay: Antihypertensive activity in SHR rat assessed as decrease in mean arterial pressure at 5 to 10 mg/kg, po after 3 to 5 hrs; assay type: functional, organism-based; conditions: Artery; procedure, shortened: as §4
SMILES,IC50 [1],Ki [1],inhibition (Rattus norvegicus [2]),Activity (Rattus norvegicus [3]),Activity (Rattus norvegicus [4]),Activity (Rattus norvegicus [5]),Activity (Rattus norvegicus [6]),Activity (Rattus norvegicus [10]),also measured
CCCCC1=NC2(CCCC2)C(=O)N1Cc1ccc(-c2ccccc2-c2nnn[nH]2)cc1 [IRBESARTAN],3.11 nM,2.75 nM,Dose-dependent effect,–,–,–,–,–,–
CCCCc1nc(Cl)c(C(=O)O)n1Cc1ccc(-c2ccc(F)cc2C(=O)O)cc1,26.1 nM,17.6 nM,Dose-dependent effect,Non-toxic,Non-toxic,inactive,–,–,–
CCCCc1nc(Cl)c(C(=O)O)n1Cc1ccc(-c2cc(F)ccc2C(=O)O)cc1,13.6 nM,9.17 nM,Dose-dependent effect,Non-toxic,Non-toxic,–,Active,–,Activity (Rattus norvegicus [7]): Active; Activity (Rattus norvegicus [8]): 32 mmHg; Activity (Rattus norvegicus [9]): 23 mmHg
CCCCc1nc(Cl)c(CO)n1Cc1ccc(-c2ccccc2-c2nnn[nH]2)cc1 [LOSARTAN],1.64 nM,1.41 nM,Dose-dependent effect,–,–,–,Active,27 mmHg,Ratio (LNCaP [13]): 15.75; Ratio (LNCaP [14]): 21.44; Activity (LNCaP [15]): Active; Activity (Rattus norvegicus [16]): Active
CCCCc1nc(Cl)c(CO)n1Cc1ccc(-c2ccccc2-c2nn[nH]n2)cc1 [LOSARTAN],–,–,–,Non-toxic,–,–,–,–,Activity (LNCaP [17]): Non-toxic

# The next lines start with results.
IC50 [1],Ki [1],inhibition (Rattus norvegicus [2]),SMILES,Activity (Rattus norvegicus [3]),Activity (Rattus norvegicus [4]),Activity (Rattus norvegicus [5]),Activity (Rattus norvegicus [6]),Activity (Rattus norvegicus [10]),also measured
9.98 nM,6.75 nM,Dose-dependent effect,CCCCC1=NC2(CCCC2)C(=O)N1Cc1ccc(-c2ccc(F)cc2C(=O)O)cc1,Non-toxic,Non-toxic,inactive,–,–,–
13.5 nM,9.11 nM,Dose-dependent effect,CCCCc1nc(Cl)c(C(=O)O)n1Cc1ccc(-c2cc(F)c(F)cc2C(=O)O)cc1,Non-toxic,Non-toxic,inactive,–,–,–
4.11 nM,3.78 nM,Dose-dependent effect,CCCCc1nc(Cl)c(CO)n1Cc1ccc(-c2ccc(F)cc2C(=O)O)cc1,Non-toxic,Non-toxic,–,Active,25 mmHg,Activity (Rattus norvegicus [11]): 18 mmHg; Activity (Rattus norvegicus [7]): Active
2.64 nM,2.08 nM,Dose-dependent effect,CCCCC(=O)N(Cc1ccc(-c2ccccc2-c2nnn[nH]2)cc1)[C@H](C(=O)O)C(C)C [VALSARTAN],Non-toxic,–,–,Active,28 mmHg,Activity (Rattus norvegicus [12]): Active
0.584 nM,0.42 nM,Dose-dependent effect,CCCC(=O)N(Cc1ccc(-c2ccc(F)cc2C(=O)O)cc1)[C@H](C(=O)O)C(C)C,Non-toxic,Non-toxic,–,Active,42 mmHg,Ratio (LNCaP [13]): 12.39; Ratio (LNCaP [14]): 17.44; Activity (LNCaP [17]): Non-toxic; Activity (LNCaP [15]): Active; Activity (Rattus norvegicus [18]): Active; Activity (Rattus norvegicus [19]): Active; Activity (Rattus norvegicus [20]): Active; Activity (Rattus norvegicus [11]): 27 mmHg

# — ChEMBL document CHEMBL2203191, “Synthesis and biological evaluation of new fluorine substituted derivatives as angiotensin II receptor antagonists with anti-hypertension and anti-tumor effects” (Bioorg Med Chem, 2012)
